Measurements collected from several papers.
Cell line: MRC5
Observed: cell growth or viability

SMILES | method | concentration | time | endpoint | value
CC(C)(C)OC(=O)N1CCN(c2cc(-c3cnc4[nH]cc(C(=O)c5ccc(F)cc5)c4c3)ccn2)CC1 | MTT | 10 µM | 48 h | viability | 78.9%
O=c1c2ccccc2[se]n1-c1ccccc1 | MTT |  | 72 h | IC50 | 94 µM
C=CCc1cc(OC)c2c(c1)OCO2 | SRB |  |  | IC50 | 420 µM
CC(C)(C)OC(=O)N1CCN(c2ccc(-c3cnc4[nH]cc(C(=O)c5ccc(F)cc5)c4c3)cc2)CC1 | MTT | 10 µM | 48 h | viability | 78.7%
COc1c2c(cc3c1OCO3)[C@]13C=C[C@H](OC)C[C@@H]1[N@](C2)C[C@H]3OC(=O)c1ccoc1 | WST-1 |  |  | IC50 | > 10 µM
CS(=O)(=O)N1CCN(c2ccc(-c3cnc4[nH]cc(C(=O)c5ccc(F)cc5)c4c3)cn2)CC1 | MTT | 10 µM | 48 h | viability | 79.1%
Nc1cc(Cl)c(Cl)cc1N |  |  | 72 h | IC50 | > 250 µM
N.N.[Cl][Pt][Cl] | SRB |  |  | EC50 | 5.8 µM
Nc1cc(Br)c(Br)cc1N |  |  | 72 h | IC50 | 200 µM
CC(C)=CCOc1c2occc2cc2ccc(=O)oc12 | MTT |  | 72 h | IC50 | > 100 µM
CCOC(=O)CCn1cc(C(=O)c2ccc(F)cc2)c2cc(-c3ccc(N4CCN(C(=O)OC(C)(C)C)CC4)nc3)cnc21 | MTT | 10 µM | 48 h | viability | 92.1%
COc1c2c(cc3c1OCO3)[C@]13C=C[C@H](OC)C[C@@H]1[N@](C2)C[C@H]3OC(=O)c1ccc2ccccc2c1 | WST-1 |  |  | IC50 | > 10 µM
CC1=CC(=O)c2c(O)cccc2C1=O | SRB |  |  | IC50 | 5.15 µM
